pIC50, pKi: −log10 of the molar value. Calls of active or inactive are those of the source. The calls are words filed in the database; no cut-off is given here.
Columns and labels:
Mus musculus [1] = experiment: Anticonvulsant activity in CF-1 albino mouse assessed as protection against maximal electroshock-induced seizures at 30 mg/kg, ip after 4 hrs; type: functional, organism-based
Outline: (§1)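 Male CF-1 albino mice received compound i.p. as a suspension in 0.5% methylcellulose (30, 100 or 300 mg/kg). Maximal electroshock seizure test read 0.5 h and 4 h after dosing. Result given as animals protected/animals tested.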

Mus musculus [2] = experiment: Neurotoxicity in CF-1 albino mouse assessed as continuous seizure activity at 300 mg/kg, ip after 0.5 hrs by rotarod test; type: toxicity, organism-based; details: in vivo
Outline: (§2)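 Anticonvulsant Screening Program (NINDS) Phase 1 neurotoxicity screen in male albino CF-1 mice. Compounds were given i.p. as suspensions in 0.5% methylcellulose at 30, 100 and/or 300 mg/kg, and animals were observed 0.5 h and 4 h after dosing. The rotarod test was scored as number of animals showing toxicity over number tested, with the kind of toxicity recorded: inability to grasp rotorod, death, diarrhea, continuous seizure activity, loss of righting reflex, myoclonic jerks or tremors.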

Mus musculus [3] = experiment: Anticonvulsant activity in CF-1 albino mouse assessed as protection against subcutaneous pentetrazole-induced seizures at 300 mg/kg, ip after 0.5 hrs; type: functional, organism-based
Histamine H3 receptor [4] = target: T1, Histamine H3 receptor (Homo sapiens, UniProt Q9Y5N1); experiment: Displacement of [3H]Nalpha-Methylhistamine from recombinant human histamine H3 receptor expressed in HEK293 cell membranes after 90 mins by liquid scintillation counting analysis
Mus musculus [5] = experiment: Anticonvulsant activity in CF-1 albino mouse assessed as protection against maximal electroshock-induced seizures at 100 mg/kg, ip after 4 hrs; type: functional, organism-based; outline: as §1
Mus musculus [6] = experiment: Anticonvulsant activity in CF-1 albino mouse assessed as protection against subcutaneous pentetrazole-induced seizures at 30 mg/kg, ip after 4 hrs; type: functional, organism-based
Mus musculus [7] = experiment: Anticonvulsant activity in CF-1 albino mouse assessed as protection against maximal electroshock-induced seizures at 30 mg/kg, ip after 0.5 hrs; type: functional, organism-based; outline: as §1
Mus musculus [8] = experiment: Anticonvulsant activity in CF-1 albino mouse assessed as protection against maximal electroshock-induced seizures at 100 mg/kg, ip after 0.5 hrs; type: functional, organism-based; outline: as §1
Mus musculus [9] = experiment: Neurotoxicity in CF-1 albino mouse assessed as diarrhea at 300 mg/kg, ip after 0.5 hrs by rotarod test; type: toxicity, organism-based; details: in vivo; outline: as §2
Mus musculus [10] = experiment: Anticonvulsant activity in CF-1 albino mouse assessed as protection against subcutaneous pentetrazole-induced seizures at 30 mg/kg, ip after 0.5 hrs; type: functional, organism-based
Mus musculus [11] = experiment: Anticonvulsant activity in CF-1 albino mouse assessed as protection against subcutaneous pentetrazole-induced seizures at 100 mg/kg, ip after 0.5 hrs; type: functional, organism-based
Mus musculus [12] = experiment: Neurotoxicity in CF-1 albino mouse assessed as death at 300 mg/kg, ip after 0.5 hrs by rotarod test; details: in vivo
Mus musculus [13] = experiment: Neurotoxicity in CF-1 albino mouse at 30 mg/kg, ip after 4 hrs by rotarod test; type: toxicity, organism-based; details: in vivo
Outline: (§3)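 Male CF-1 mice were dosed i.p. with compound suspended in 0.5% methylcellulose (30, 100 or 300 mg/kg). Neurotoxicity was scored by rotarod 0.5 h and 4 h after dosing, as animals showing toxicity/animals tested. Type of toxicity was noted, e.g. inability to grasp the rod, tremors, death.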

Mus musculus [14] = experiment: Neurotoxicity in CF-1 albino mouse assessed as death at 300 mg/kg, ip after 0.5 hrs by rotarod test; type: toxicity, organism-based; details: in vivo; outline: as §2
Mus musculus [15] = experiment: Neurotoxicity in CF-1 albino mouse assessed as death at 100 mg/kg, ip after 4 hrs by rotarod test; type: toxicity, organism-based; details: in vivo; outline: as §2
Mus musculus [16] = experiment: Anticonvulsant activity in CF-1 albino mouse assessed as protection against subcutaneous pentetrazole-induced seizures at 100 mg/kg, ip after 4 hrs; type: functional, organism-based
Mus musculus [17] = experiment: Neurotoxicity in CF-1 albino mouse assessed as unable to grasp at 100 mg/kg, ip after 0.5 hrs by rotarod test; type: toxicity, organism-based; details: in vivo; outline: as §2
[18] = Lipophilicity of compound by RP-TLC analysis; type: physicochemical; details: methanol:acetic acid:water
Outline: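 Reversed-phase TLC on RP-18 plates with methanol:acetic acid:water mobile phase (acid constant at 10%, methanol 85–55% in 5% steps). Spots visualised with iodine. RM values were derived from Rf and extrapolated to zero methanol to give RM0.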

Rattus norvegicus = experiment: Anticonvulsant activity in albino Sprague-Dawley rat assessed as protection against maximal electroshock-induced seizures at 30 mg/kg, po after 0.5 to 4 hrs; type: functional, organism-based
Outline: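 Male Sprague-Dawley rats, four per group, were given compound orally at a fixed 30 mg/kg in 0.5% methylcellulose suspension. Maximal electroshock test was read at 0.5 h and 4 h.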

CYP3A4 = CYP3A4 (Homo sapiens, UniProt P08684); experiment: Activation of recombinant human CYP3A4 using Luciferin-BE as substrate at 25 uM in presence of NADPH by P450-Glo luminescence assay relative to control; type: ADME; details: recombinant human CYP3A4, probe Luciferin-PPXE, in the assay text read “Luciferin-PPXE” for “Luciferin-BE”, read-out: Activity
Outline: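 Recombinant human CYP3A4 P450-Glo luminescence assay: enzyme converts luciferin substrate to D-luciferin, then firefly luciferase is added and light output read as a measure of CYP3A4 activity. Final ligand concentrations 0.025–25 μM.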

HEK293 = experiment: Cytotoxicity against HEK293 cells assessed as reduction in cell viability after 48 hrs by EZ4U Non-radioactive cell proliferation assay; type: cell-based; details: Homo sapiens, HEK293, 48 h
Outline: (§4)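 IMR-32 cells (2×10^4/well) or HEK-293 cells (1.5×10^4/well) in DMEM with 10% FBS were preincubated 24 h at 37 °C, 5% CO2. Compounds from 25 mM DMSO stocks were added at final 0.01–250 μM, with DMSO ≤1%. After 48 h, EZ4U label was added for 5 h and absorbance read at 492 nm.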

Mus musculus [19] = experiment: Neurotoxicity in CF-1 albino mouse at 30 mg/kg, ip after 0.5 hrs by rotarod test; type: toxicity, organism-based; details: in vivo; outline: as §3
IMR-32 = experiment: Cytotoxicity against human IMR32 cells assessed as reduction in cell viability after 48 hrs by EZ4U Non-radioactive cell proliferation assay; type: cell-based; details: IMR-32, 48 h; outline: as §4
[20] = Drug metabolism in pooled human liver microsomes assessed as 2-(4-(5-(azepan-1-yl)pentyloxy)phenyl)propan-1-ol metabolite formation at 50 uM after 2 hrs in presence of NADPH by LC/MS analysis; type: ADME, microsome
Outline: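 Pooled human liver microsomes (1 mg/ml) in 0.1 M Tris-HCl pH 7.4 with compound at 50 μM. After 5 min preincubation at 37 °C, reaction was started with NADPH regeneration system and run 2 h at 37 °C. Stopped with cold methanol and centrifuged. Supernatant analysed by UPLC-ESI tandem quadrupole MS.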

[21] = Safety index, ratio of compound IC50 to doxorubicin IC50 for HEK293 cells after 48 hrs by EZ4U non-radioactive cell proliferation assay; type: ADME, cell-based; details: human, read-out: Ratio IC50
[22] = Safety index, ratio of compound IC50 to doxorubicin IC50 for human IMR32 cells after 48 hrs by EZ4U Non-radioactive cell proliferation assay; type: ADME, cell-based; details: IMR-32 cells, read-out: Ratio IC50
Histamine H3 receptor [23] = target: T1, Histamine H3 receptor; experiment: Displacement of [125I]Iodoproxyfan from recombinant human histamine H3 receptor expressed in CHOK1 cell membranes after 90 mins
Outline: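 Membranes of CHO-K1 cells expressing hH3R were incubated 90 min at 25 °C, shaken at 250 rpm, with [125I]iodoproxyfan (16–50 pM) and test compound. Nonspecific binding was defined with 1 μM imetit. Separation by filtration on PEI-treated GF/B filters. Ki obtained from IC50 by Cheng-Prusoff.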

Mus musculus [24] = experiment: Neurotoxicity in CF-1 albino mouse at 100 mg/kg, ip after 4 hrs by rotarod test; type: toxicity, organism-based; details: in vivo; outline: as §3
Mus musculus [25] = experiment: Neurotoxicity in CF-1 albino mouse at 300 mg/kg, ip after 4 hrs by rotarod test; type: toxicity, organism-based; details: in vivo; outline: as §2
Mus musculus [26] = experiment: Anticonvulsant activity in CF-1 albino mouse assessed as protection against maximal electroshock-induced seizures at 300 mg/kg, ip after 0.5 hrs; type: functional, organism-based; outline: as §1
Mus musculus [27] = experiment: Anticonvulsant activity in CF-1 albino mouse assessed as protection against subcutaneous pentetrazole-induced seizures at 300 mg/kg, ip after 4 hrs; type: functional, organism-based
Mus musculus [28] = experiment: Anticonvulsant activity in CF-1 albino mouse assessed as protection against maximal electroshock-induced seizures at 300 mg/kg, ip after 4 hrs; type: functional, organism-based; outline: as §1
Mus musculus [29] = experiment: Neurotoxicity in CF-1 albino mouse assessed as diarrhea at 100 mg/kg, ip after 0.5 hrs by rotarod test; type: toxicity, organism-based; details: in vivo; outline: as §2
Mus musculus [30] = experiment: Neurotoxicity in CF-1 albino mouse assessed as tremor at 30 mg/kg, ip after 0.5 hrs by rotarod test; type: toxicity, organism-based; details: in vivo, 100 mg/kg, in the assay text read “100 mg/kg” for “30 mg/kg”; outline: as §3
Mus musculus [31] = experiment: Neurotoxicity in CF-1 albino mouse assessed as continuous seizure activity at 100 mg/kg, ip after 0.5 hrs by rotarod test; type: toxicity, organism-based; details: in vivo; outline: as §2
Mus musculus [32] = experiment: […] in po dosed mouse brain assessed as activation in HA release measured after 90 mins; type: functional; details: 1.5 h
Mus musculus [33] = experiment: Neurotoxicity in CF-1 albino mouse assessed as unable to grasp at 30 mg/kg, ip after 0.5 hrs by rotarod test; type: toxicity, organism-based; details: in vivo, 100 mg/kg, in the assay text read “100 mg/kg” for “30 mg/kg”; outline: as §3

T1 sequence (Q9Y5N1 whole entry): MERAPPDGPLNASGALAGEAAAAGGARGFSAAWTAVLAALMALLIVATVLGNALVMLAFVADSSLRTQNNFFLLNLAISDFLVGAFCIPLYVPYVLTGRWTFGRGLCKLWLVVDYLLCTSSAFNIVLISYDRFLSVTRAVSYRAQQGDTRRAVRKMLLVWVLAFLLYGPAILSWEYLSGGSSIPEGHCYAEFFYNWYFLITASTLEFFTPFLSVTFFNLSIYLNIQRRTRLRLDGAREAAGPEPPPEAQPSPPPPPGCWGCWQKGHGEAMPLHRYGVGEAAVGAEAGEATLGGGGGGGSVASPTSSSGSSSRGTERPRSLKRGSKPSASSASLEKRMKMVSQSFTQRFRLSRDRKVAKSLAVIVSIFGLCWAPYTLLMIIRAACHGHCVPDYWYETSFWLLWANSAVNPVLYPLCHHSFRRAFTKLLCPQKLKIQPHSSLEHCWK
Sequence of CYP3A4 (P08684 whole entry): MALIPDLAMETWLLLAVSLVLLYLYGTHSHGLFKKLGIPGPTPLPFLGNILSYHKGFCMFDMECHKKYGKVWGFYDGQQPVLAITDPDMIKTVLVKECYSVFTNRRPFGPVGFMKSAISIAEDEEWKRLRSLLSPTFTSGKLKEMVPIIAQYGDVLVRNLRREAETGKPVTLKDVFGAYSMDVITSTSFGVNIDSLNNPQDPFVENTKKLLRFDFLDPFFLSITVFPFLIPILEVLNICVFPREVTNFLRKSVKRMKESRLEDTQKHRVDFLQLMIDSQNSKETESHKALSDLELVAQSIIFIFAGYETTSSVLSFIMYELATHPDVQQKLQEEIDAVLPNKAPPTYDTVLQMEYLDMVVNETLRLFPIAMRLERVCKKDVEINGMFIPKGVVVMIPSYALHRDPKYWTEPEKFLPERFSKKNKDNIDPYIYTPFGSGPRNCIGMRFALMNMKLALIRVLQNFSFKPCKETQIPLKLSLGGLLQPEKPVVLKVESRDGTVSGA

SMILES | Activity (Mus musculus [1]) | Activity (Mus musculus [3]) | pKi (Histamine H3 receptor [4]) | Activity (Mus musculus [5]) | Activity (Mus musculus [6]) | Activity (Mus musculus [7]) | Activity (Mus musculus [8]) | Activity (Mus musculus [10]) | Activity (Mus musculus [11]) | Activity (Mus musculus [12]) | Activity (Mus musculus [13]) | Activity (Mus musculus [14]) | Activity (Mus musculus [16]) | Rm [18] | pKi (Histamine H3 receptor [23]) | Activity (Mus musculus [26]) | further results
CCC(C)(C)c1ccc(OCCCCN2CCC(C)CC2)cc1.O=C(O)C(=O)O | inactive | Active | 6.62 | inactive | inactive | Active | Active | inactive | Active | Toxic | Non-Toxic | Toxic |  |  |  |  | Activity (Mus musculus [2]): Toxic; Activity (Mus musculus [9]): Toxic
CCC(C)(C)c1ccc(OCCCCN2CCCC(C)C2)cc1.O=C(O)C(=O)O (stereo not given) | inactive |  | 7.34 | Active | inactive | Active | Active | inactive |  |  | Non-Toxic | Toxic | inactive | 2.294 |  |  | Activity (Mus musculus [15]): Toxic; Activity (Mus musculus [17]): Toxic; Activity (Rattus norvegicus): inactive
CCC(C)(C)c1ccc(OCCCCCN2CCCCCC2)cc1.O=C(O)C(=O)O | inactive |  |  |  | inactive | Active | Active | inactive | inactive |  | Non-Toxic |  | inactive | 2.389 | 7.67 |  | activity at 25 µM (CYP3A4): 76%; pIC50 (HEK293): 4.40; Activity (Mus musculus [19]): Non-Toxic; pIC50 (IMR-32): 4.91; Drug metabolism [20]: Metabolite_Detected; selectivity ratio at 48 h [21]: 50 to 90; selectivity ratio at 48 h [22]: > 1000
CCC(C)(C)c1ccc(OCCCCCCCN2CCCCC2)cc1.O=C(O)C(=O)O | inactive |  |  | inactive | inactive | inactive | Active | inactive | inactive | Toxic | Non-Toxic |  | inactive | 2.624 | 7.26 | Active | Activity (Mus musculus [24]): Non-Toxic; Activity (Mus musculus [25]): Non-Toxic; Activity (Mus musculus [17]): Toxic
CCC(C)(C)c1ccc(OCCCCCCCCN2CCCC(C)C2)cc1.O=C(O)C(=O)O (stereo not given) | inactive | inactive |  | Active | inactive | inactive |  | inactive | inactive |  | Non-Toxic |  | inactive | 3.562 | 6.92 | Active | Activity (Mus musculus [24]): Non-Toxic; Activity (Mus musculus [19]): Non-Toxic; Activity (Mus musculus [27]): inactive; Activity (Rattus norvegicus): inactive
CCC(C)(C)c1ccc(OCCCCCCCN2CCCC(C)C2)cc1.O=C(O)C(=O)O (stereo not given) | inactive | inactive |  | Active | inactive | inactive |  | inactive | inactive |  | Non-Toxic |  | inactive | 2.983 | 7.44 | Active | Activity (Mus musculus [28]): inactive
CCC(C)(C)c1ccc(OCCCCN2CCCCCC2)cc1.O=C(O)C(=O)O | inactive |  | 7.17 | Active |  | inactive | Active |  |  | Toxic | Non-Toxic | Toxic |  | 2.292 |  |  | Activity (Mus musculus [29]): Toxic; Activity (Mus musculus [9]): Toxic
CCC(C)(C)c1ccc(OCCCCCCN2CCCC(C)C2)cc1.O=C(O)C(=O)O (stereo not given) | inactive |  |  | Active | inactive | Active | Active | inactive | inactive | Toxic | Non-Toxic |  | inactive | 2.521 | 7.47 | Active | Activity (Mus musculus [30]): Toxic; Activity (Mus musculus [31]): Toxic
Clc1ccc(CCCOCCCN2CCCCC2)cc1 [PITOLISANT] |  |  |  |  |  |  |  |  |  |  |  |  |  |  |  |  | ED50 (Mus musculus [32]): 1.5 mg/kg
CCC(C)(C)c1ccc(OCCCCCCN2CCCCCC2)cc1.O=C(O)C(=O)O | inactive |  |  | inactive | inactive | inactive | Active | inactive | inactive | Toxic | Non-Toxic |  | inactive | 2.567 | 7.39 |  | Activity (Mus musculus [33]): Toxic
